Dynein cargo inh: blocks dynein driven cargo transport along microtubules. 3617.4 mouse cells, GR-EGFP nuclear translocation imaging; test concentration mostly 20 µM; stimulated with dexamethasone, 1 µM; stronger effect = lower value. z-score, hits read low. AID 1381. 220,000 tested, 0.47% active;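 active = plate z-score of nuclear minus cytoplasmic receptor signal below a set negative limit, without overly bright fluorescence or cell loss, cut at about -3.5 in these data, passing the limit was not always enough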;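 note: z-score of nuclear minus cytoplasmic ring GR-EGFP intensity difference per well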
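Buffer or medium: tetracycline-free induction medium containing charcoal-stripped FBS / Reagent: dexamethasone agonist, 1.0 µM final, for 30 min / Technique: automated 10x imaging of fixed Hoechst-stained cells / Times: induction 48 h, compound 1 h, agonist 30 min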
Mdm2 MdmX PPI: disrupts the human Mdm2-MdmX interaction; O15151+Q00987; SaOS-2 split-luciferase Mdm2/MdmX complementation, luminescence; inhibition, % at 8 µM; 330,000 tested, 3% active; AID 485346;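 active = inhibition of at least 50% at 8 µM in the primary screen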
MDM2 E3 inh: blocks human Mdm2 ubiquitin ligase activity; Q00987; cell-based MDM2 ubiquitination luciferase reporter, 2 h; 0 = plate control, 100 = twice control, blank-subtracted; signal enhancement, % at 5 µM; 210,000 tested, 0.11% active;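 active = signal enhancement of 30% or more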;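 note: luminescence tracks abundance of the self-degrading MDM2-luciferase fusion protein; higher signal means inhibition of MDM2 E3 ligase activity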
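Test system: mammalian cells stably expressing self-ubiquitinating, self-degrading MDM2 E3–luciferase fusion; Amount: 2000 cells in each well; Medium: DMEM; Schedule: 4 h settle plus 2 h compound, 37 °C; Technique: SteadyLite luciferase luminescence after 15 min room-temperature reagent incubation; Benchmarks: plate control and blank wells.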
XBP1 UPR activ: adaptive UPR (XBP1) activation; CHO-XBP1 luciferase reporter, IRE1-XBP1 UPR activation, luminescence; percent of tunicamycin response, DMSO as zero; activation, % at 20 µM; 330,000 tested, 0.33% active;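 active = versus positive control, 20 µM dose yields 30% or more activation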;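 note: 100% = tunicamycin at 10 µg/mL and 0% = DMSO only wells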
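Assay system: CHO-XBP1 luciferase reporter cells; Schedule: 6 h treatment, 37 °C; Detection: glow luminescence from Steady-Glo reagent; Benchmarks: high control tunicamycin 10 µg/mL final, low control DMSO vehicle only.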
UPR CHOP act: apoptotic UPR (CHOP) activation; AID 449763; CHO-CHOP luciferase reporter, luminescence; percent of tunicamycin response over DMSO baseline; 330,000 tested, 0.34% active; activation, % at 10 µM;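 active = at 10 µM dose, activation of 40% or more, normalized to positive control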;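 note: 100% = tunicamycin at 10 µg/mL and 0% = DMSO alone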
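Assay system: CHO-CHOP cells, stable luciferase reporter of PERK-eIF2a-CHOP signalling / Buffer or medium: F12 plus 10% serum / Compound dosing: one dose, 10 µM in 0.5% DMSO / Times: 6 h compound treatment, 37 °C / Technique: luciferase luminescence / Read-out: % reporter activation, DMSO baseline versus tunicamycin full activation / Benchmarks: tunicamycin and DMSO controls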
B2AR ag: activates human beta-2 adrenergic receptor causing internalization; P07550; Am2.2-beta2AR cells, FAP receptor internalization, flow cytometry; response, % (test concentration not listed); 340,000 tested, 0.43% active;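 active = response above a set limit, near 3 SD of response in nonfluorescent compounds, cut at about 42% in these data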
Target sequence (P07550 whole entry, looked up): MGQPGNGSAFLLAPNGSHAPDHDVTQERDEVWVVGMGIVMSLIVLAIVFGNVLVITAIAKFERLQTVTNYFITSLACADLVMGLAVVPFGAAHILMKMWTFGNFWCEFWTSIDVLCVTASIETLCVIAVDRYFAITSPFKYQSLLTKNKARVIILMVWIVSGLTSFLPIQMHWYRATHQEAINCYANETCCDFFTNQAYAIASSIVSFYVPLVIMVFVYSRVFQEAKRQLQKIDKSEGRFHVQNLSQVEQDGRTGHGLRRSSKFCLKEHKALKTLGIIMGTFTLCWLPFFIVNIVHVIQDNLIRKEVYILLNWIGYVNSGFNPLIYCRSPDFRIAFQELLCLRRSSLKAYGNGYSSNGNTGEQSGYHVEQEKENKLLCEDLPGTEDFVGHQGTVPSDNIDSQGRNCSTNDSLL
Mdm2-MdmX conf: human Mdm2/MdmX binding inhibition, confirmed | shares compounds with Mdm2 MdmX PPI | luminescent assay | inhibition, % at 8 µM | 10,000 tested, 55% active | AID 489028; in the data active = inhibition above about 40%
Full FLuc ctr: inhibits full-length luciferase, flagging false Mdm2/MdmX hits; shares compounds with Mdm2 MdmX PPI; SaOS-2 full-length luciferase counterscreen, luminescence; inhibition, % at 8 µM; 6,200 tested, 77% active; AID 504607;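 active = mean inhibition at 8 µM reaching about 37%, which flags the compound as non-specific, limit read from the data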;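 note: p53-null SaOS-2 cells with luciferase driven by a doxycycline-inducible promoter; compound on cells about two nights before reading with doxycycline added after day one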
* hit, by the source's call. Most compounds without a hit are left out; they make up all but 3.7% or so of the library.

Screening O=C(/C=C/c1ccco1)OCC(=O)N1CCCCC1 returned Mdm2 MdmX PPI 0, XBP1 UPR activ 1, UPR CHOP act 3 and B2AR ag 0.
`Oc1[nH]c2ccccc2c1N=Nc1nc2ccccc2s1` gave Dynein cargo inh -0.98, Mdm2 MdmX PPI -4, MDM2 E3 inh -46, XBP1 UPR activ 2, UPR CHOP act 1 and B2AR ag -2.
Screening COc1ccc([C@@]2(C(C)C)ON(c3ccccc3C(F)(F)F)C2=O)cc1 returned Mdm2 MdmX PPI 80*, XBP1 UPR activ -2, UPR CHOP act 1, B2AR ag 12, Mdm2-MdmX conf 56* and Full FLuc ctr 45*.
For O=C(O)CCCC(=O)N1N=C(c2ccccc2)CC1c1ccc2c(c1)OCO2 (stereo unspecified) the results were Mdm2 MdmX PPI 6, XBP1 UPR activ 0, UPR CHOP act 0 and B2AR ag 7.
O=C(c1ccc(CS(=O)c2ccccc2Cl)o1)N1CCN(c2ccccn2)CC1 (stereo unspecified) was read as Mdm2 MdmX PPI 63*, XBP1 UPR activ -3, UPR CHOP act 0, B2AR ag -11, Mdm2-MdmX conf 56* and Full FLuc ctr 45*.
Cc1cc(/C=N/Nc2ncnc(N)c2[N+](=O)[O-])c(C)n1-c1ccccc1 was read as Dynein cargo inh 0.22, Mdm2 MdmX PPI 65*, XBP1 UPR activ -7, UPR CHOP act -11, B2AR ag 11, Mdm2-MdmX conf 70* and Full FLuc ctr 54*.
`Cc1ccc(CNS(=O)(=O)c2ccc(-c3cnc(C4CC4)o3)cc2)cc1` gave Mdm2 MdmX PPI 13, XBP1 UPR activ -3, UPR CHOP act -2 and B2AR ag 0.
Screening COc1cc(C(=O)OCC(=O)Nc2ccc(C)cc2)cc(OC)c1OC returned Mdm2 MdmX PPI 8, XBP1 UPR activ -1, UPR CHOP act 2 and B2AR ag 9.
For CCOc1ccccc1CNC(=O)c1cc2oc3ccccc3c2n1C the results were Dynein cargo inh -0.034, Mdm2 MdmX PPI 84*, MDM2 E3 inh -13, XBP1 UPR activ 5, UPR CHOP act 1, B2AR ag -7, Mdm2-MdmX conf 87* and Full FLuc ctr 26.
`Cc1ccc2c(c1)[C@H]1[C@H](CO2)[C@H](c2ccccc2)[C@]2(C)C(=O)Nc3cc(F)ccc3C(=O)N12` gave Mdm2 MdmX PPI 58*, XBP1 UPR activ 2, UPR CHOP act 1, B2AR ag 3 and Mdm2-MdmX conf 30.
`COc1cccc(/C=C/C(=O)c2ccc(NS(=O)(=O)c3ccc(C)cc3)cc2)c1` gave Dynein cargo inh 3.6, Mdm2 MdmX PPI 71*, MDM2 E3 inh -7, XBP1 UPR activ -6, UPR CHOP act 3, B2AR ag 15 and Mdm2-MdmX conf 15.
For COC(=O)c1cc2nc(-c3ccccc3)cc(C)n2n1 the results were Dynein cargo inh 0.42, Mdm2 MdmX PPI 0, MDM2 E3 inh -8, XBP1 UPR activ -3, UPR CHOP act 1 and B2AR ag 5.
`Cc1ccc(S(=O)(=O)CCC(=O)N(CCN2CCOCC2)c2nc3ccccc3s2)cc1` gave Mdm2 MdmX PPI -18, XBP1 UPR activ -3, UPR CHOP act 5 and B2AR ag 3.
Screening CN(C)c1ccc(C(C[N+](=O)[O-])c2c(N)n(C)c(=O)n(C)c2=O)c(F)c1C#N (stereo unspecified) returned Mdm2 MdmX PPI 48, XBP1 UPR activ -2, UPR CHOP act 16 and B2AR ag 4.
CC(=O)Nc1cccc(NC(=O)c2ccc(COc3ccccc3)cc2)c1 was read as Mdm2 MdmX PPI -77, XBP1 UPR activ 2, UPR CHOP act 6 and B2AR ag 10.
Screening Cc1nn(Cc2ccccc2Cl)c2sc(C(=O)Nc3ccccc3N3CCOCC3)cc12 returned Dynein cargo inh 0.0058, Mdm2 MdmX PPI 55*, MDM2 E3 inh 2, XBP1 UPR activ 3, UPR CHOP act -2, B2AR ag 3, Mdm2-MdmX conf 61* and Full FLuc ctr 61*.
`CCc1ccccc1NC(=O)c1ccc(CN2CCC(Cc3ccccc3)CC2)cc1` gave Dynein cargo inh -0.13, Mdm2 MdmX PPI 51*, MDM2 E3 inh -4, XBP1 UPR activ -5, UPR CHOP act 2, B2AR ag 20, Mdm2-MdmX conf 36 and Full FLuc ctr 76*.
`CN(C)CCn1c2ccccc2c2nc3ccc([N+](=O)[O-])cc3cc21` gave Dynein cargo inh 1.2, Mdm2 MdmX PPI 100*, MDM2 E3 inh -29, XBP1 UPR activ 8, UPR CHOP act 0, B2AR ag 0, Mdm2-MdmX conf 84* and Full FLuc ctr 60*.
For N#Cc1ccc(NC(=O)COC(=O)c2cccnc2Cl)cc1 the results were Mdm2 MdmX PPI -51, XBP1 UPR activ 3, UPR CHOP act 1 and B2AR ag 2.
`CCC(C)c1ccc2oc(-c3ccc(NC(=O)Cn4cnc5c(=O)n(C)c(=O)n(C)c54)cc3)nc2c1` (stereo unspecified) gave Dynein cargo inh 1.9, Mdm2 MdmX PPI 50*, MDM2 E3 inh -10, XBP1 UPR activ 25, UPR CHOP act 22, B2AR ag 0, Mdm2-MdmX conf 61* and Full FLuc ctr 147*.
COc1cc(/C=N/NC(=Nc2ccc(C)cc2)c2nc3ccccc3s2)ccc1O was read as Dynein cargo inh -0.77, Mdm2 MdmX PPI 83*, MDM2 E3 inh -44, XBP1 UPR activ -5, UPR CHOP act -6, B2AR ag -23, Mdm2-MdmX conf 79* and Full FLuc ctr 51*.
CCN1CCN(CCc2nc3cc(NC(=O)COc4ccccc4)ccc3n2C)CC1 was read as Mdm2 MdmX PPI 30, XBP1 UPR activ -3, UPR CHOP act 2 and B2AR ag -12.
For Cc1coc2c1C(=O)C(=O)c1c-2ccc2c1CCCC2(C)C the results were Dynein cargo inh -1.9, Mdm2 MdmX PPI 53*, MDM2 E3 inh 1, XBP1 UPR activ 8, UPR CHOP act 7, B2AR ag 7 and Mdm2-MdmX conf 6.

Bioassay records deposited in PubChem BioAssay by several laboratories.
